Measured values published in ChEMBL document CHEMBL1147162, “Synthesis, pharmacological evaluation and electrochemical studies of novel 6-nitro-3,4-methylenedioxyphenyl-N-acylhydrazone derivatives: Discovery of LASSBio-881, a new ligand of cannabinoid receptors” (2007).
Active and inactive are the calls of the source.

Key:
[1] = tested on: Rattus norvegicus; assay: Antiinflammatory activity against carrageenan-induced paw edema in Wistar rat at 300 umol/kg, po after 3 hrs; type: functional
How it was run: (§1)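 Fasted Wistar rats of both sexes (150–200 g) were dosed orally at 300 µmol/kg in 5% arabic gum in saline. One hour later they were injected subplantar with 0.1 mg/paw carrageenan, with saline in the contralateral paw. Paw volume was read by plethysmometer 3 h later as the difference between the paws. Results are % inhibition vs vehicle; ID50 is also given.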

[2] = Antioxidant activity assessed as superoxide degradation at 0.25 mM; type: functional
How it was run: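 The reaction was started with xanthine oxidase (~0.2 U/mL). Cytochrome c reduction was read spectrophotometrically at the Soret band as ΔA/min; % degradation is relative to vehicle.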

[3] = Antioxidant activity assessed as hydroxyl radical degradation at 0.5 mM; type: functional
How it was run: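 2-Deoxy-D-ribose (10 mM) was incubated with Hepes pH 7.2 (10 mM), compound in DMSO (0.5 mM) and H2O2 (1 mM) for 1 h at 37 °C, started with Fe(NH4)2(SO4)2 10 µM. Results are % degradation vs vehicle.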

[4] = tested on: Mus musculus; assay: Antihyperalgesic effect against formalin-induced pain in mouse at 100 umol/kg, po assessed as licking activity in neurogenic phase; type: functional
How it was run: (§2)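 Mice injected subplantar in one hind paw with 20 µL 2.5% formalin; compounds given orally at 100 µmol/kg in 5% arabic gum 60 min before. Time spent licking or biting the injected paw was recorded, with the neurogenic phase at 0–5 min and the inflammatory phase at 15–30 min. Percent inhibition is vs vehicle (ANOVA/Dunnett).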

[5] = tested on: Mus musculus; assay: Antihyperalgesic effect against formalin-induced pain in mouse at 100 umol/kg, po assessed as licking activity in inflammatory phase; type: functional; how it was run: as §2
[6] = tested on: Radical scavenging activity; assay: Antioxidant activity assessed as DPPH radical scavenging activity at 0.1 mM; type: functional
[7] = tested on: Rattus norvegicus; assay: Antiinflammatory activity against carrageenan-induced paw edema in Wistar rat; type: functional; details: read-out: ID50 (the source's name); how it was run: as §1
[8] = tested on: Mus musculus; assay: Antiinflammatory activity against AA-induced ear edema in Swiss mouse at 300 umol/kg, po after 1 hr; type: functional
How it was run: (§3)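 Fasted Swiss mice received an oral dose of 300 µmol/kg (5% arabic gum suspension) 1 h before topical challenge on the right ear (20 µl acetone): AA 500 µg/ear or TPA 2 µg/ear. The left ear got acetone. Ears were weighed from 7 mm punches 1 h after AA or 6 h after TPA. Inhibition = (C−T)/C×100 vs vehicle.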

[9] = tested on: Mus musculus; assay: Antiinflammatory activity against TPA-induced ear edema in Swiss mouse at 300 umol/kg, po after 6 hrs; type: functional; how it was run: as §3
[10] = tested on: Mus musculus; assay: Antinociceptive activity in Swiss mouse at 100 umol/kg, po assessed as increase in latency time; type: functional, organism-based
How it was run: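 Hot plate held at 55 ± 1 °C. Swiss mice of both sexes (18–25 g), fasted 8 h, were given 100 µmol/kg orally. Latency to first paw licking or jumping was read at 0, 30, 60, 90 and 120 min, with a 25 s cut-off. Morphine 39.5 µmol/kg was the positive control; n = 7–10.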

[11] = target: Cannabinoid receptor 1 (Mus musculus) (UniProt P47746); assay: Displacement of [3H]SR141716A from CB1 cannabinoid receptor in Swiss mouse brain homogenate; type: tissue-based
Cannabinoid receptor 1 (Mus musculus), sequence (P47746 whole entry): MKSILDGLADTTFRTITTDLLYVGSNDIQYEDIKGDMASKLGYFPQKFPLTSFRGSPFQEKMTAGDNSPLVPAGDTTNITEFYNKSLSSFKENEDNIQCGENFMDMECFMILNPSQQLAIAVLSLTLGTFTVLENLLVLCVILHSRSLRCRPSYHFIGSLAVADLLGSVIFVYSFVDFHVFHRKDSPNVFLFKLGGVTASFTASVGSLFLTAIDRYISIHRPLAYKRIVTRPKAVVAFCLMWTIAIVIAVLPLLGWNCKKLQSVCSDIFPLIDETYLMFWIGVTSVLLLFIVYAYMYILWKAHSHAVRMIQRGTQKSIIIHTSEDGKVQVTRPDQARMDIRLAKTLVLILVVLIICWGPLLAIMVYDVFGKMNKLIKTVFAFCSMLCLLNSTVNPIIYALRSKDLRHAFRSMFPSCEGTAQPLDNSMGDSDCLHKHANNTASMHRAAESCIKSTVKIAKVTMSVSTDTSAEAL
How it was run: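 Swiss mouse (30–40 g) whole-brain membranes, 160 µg protein, were incubated with 10 nM [3H]SR141716A plus PMSF (FAAH inhibitor) in Tris/EDTA/MgCl2 buffer with fatty acid-free BSA, pH 7.4, for 1 h at 30 °C. Nonspecific binding was set with 100 µM AM281. Samples were filtered on PEI-treated filters and counted by scintillation; n = 5 animals.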

[12] = tested on: T-cell; assay: Induction of anti CD3-stimulated T-lymphocyte apoptosis after 48 hrs; type: functional
How it was run: (§4)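 Nylon wool-enriched mouse splenic T cells (10^6/mL, DMEM + 1% nutridoma) were stimulated with anti-CD3 (145.2C11) plus PMA, with or without compound at 10 µM, for 48 h at 37 °C in 7% CO2. They were stained with FITC-annexin V (apoptosis) and 7-AAD (necrosis) and analysed by flow cytometry. Runs were in triplicate with at least 3 experiments.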

[13] = tested on: T-cell; assay: Induction of anti CD3-stimulated T-lymphocyte necrosis after 48 hrs; type: functional; how it was run: as §4
[14] = tested on: Lymphocyte; assay: Inhibition of lymphocyte proliferation; type: functional, cell-based
How it was run: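 Nylon wool-enriched splenic T cells in supplemented DMEM + 1% nutridoma were cultured in triplicate with soluble anti-CD3 (2% v/v 145.2C11) and PMA 0.5 ng/mL plus compound for 3 days at 37 °C in 7% CO2. [3H]thymidine (1.0 µCi/well) was added for the last 18 h and incorporation counted; at least 3 experiments.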

Row | Compound | inhibition in vivo at 300 µmol/kg [1] | inhibition in vivo at 100 µmol/kg [4] | inhibition in vivo at 100 µmol/kg [5] | ED50 [7] | inhibition in vivo at 300 µmol/kg [8] | inhibition in vivo at 300 µmol/kg [9] | also measured
1 | O=C(N/N=C/c1ccccn1)c1cc2c(cc1[N+](=O)[O-])OCO2 | 22.8% |  |  |  |  |  | 
2 | O=C(N/N=C/c1ccc[nH]1)c1cc2c(cc1[N+](=O)[O-])OCO2 | 20.9% |  |  |  |  |  | 
3 | O=C(N/N=C/c1ccco1)c1cc2c(cc1[N+](=O)[O-])OCO2 | 4.1% |  |  |  |  |  | 
4 | O=C(N/N=C/c1ccccc1)c1cc2c(cc1[N+](=O)[O-])OCO2 | 3.5% | -21.1% | 1.5% |  |  |  | Activity [2]: 19.6%; Activity [3]: 83.2%; Activity [6]: 7.49%
5 | O=C(N/N=C/c1ccncc1)c1cc2c(cc1[N+](=O)[O-])OCO2 | 13.3% |  |  |  |  |  | 
6 | O=C(N/N=C/c1cccs1)c1ccc2c(c1)OCO2 | 29.7% | 17.9% | 48.6% | 14.3 µmol/kg | -1.6% | -10.5% | 
7 | O=C(N/N=C/c1cccs1)c1cc2c(cc1[N+](=O)[O-])OCO2 | 3.4% |  |  |  |  |  | 
8 | CC(C)(C)c1cc(/C=N/NC(=O)c2ccc3c(c2)OCO3)cc(C(C)(C)C)c1O | 36.4% | 4.1% | 3.1% | 96.5 µmol/kg | 26.7% | -19.6% | Activity [3]: 85.2%; Activity [6]: 45.7%
9 | CC(C)(C)c1cc(/C=N/NC(=O)c2cc3c(cc2[N+](=O)[O-])OCO3)cc(C(C)(C)C)c1O | 31.7% | 44.5% | 13.4% | 195 µmol/kg | 36% | 24.1% | Activity [10]: Active; Activity [2]: -2.9%; Activity [3]: 84.6%; Activity [11]: 71%; Activity [12]: 43.8%; Activity [13]: 0%; Activity [14]: Active; Activity [6]: 32%
10 | CS(=O)(=O)Nc1ccc([N+](=O)[O-])cc1Oc1ccccc1 [NIMESULIDE] | 57.5% | 9.3% | 70.3% | 22.7 µmol/kg | 100% | -10.6% | 
11 | CCCCC/C=C\C/C=C\C/C=C\C/C=C\CCCC(=O)NCCO [ANANDAMIDE] |  |  |  |  |  |  | Activity [12]: 50.8%; Activity [13]: 0.1%
